# Source: ChEMBL document CHEMBL3526116, “Toxicological evaluation of acyl glucuronides of nonsteroidal anti-inflammatory drugs using human embryonic kidney 293 cells stably expressing human UDP-glucuronosyltransferase and human hepatocytes” (Drug Metab Dispos, 2011)
# How the values were obtained:
# [1] = target: T1, UDP-glucuronosyltransferase 1A3 (Homo sapiens, UniProt P35503); assay: Activity of human UGT1A3 expressed in HEK293 cells assessed as enzyme-mediated diclofenac acyl-beta-D-glucuronide formation at 0.1 mM measured at 24 hrs by LC-MS/MS analysis; type: ADME, cell-based; details: hek293, 24 h, 100 µM
# T1 sequence (P35503 whole entry): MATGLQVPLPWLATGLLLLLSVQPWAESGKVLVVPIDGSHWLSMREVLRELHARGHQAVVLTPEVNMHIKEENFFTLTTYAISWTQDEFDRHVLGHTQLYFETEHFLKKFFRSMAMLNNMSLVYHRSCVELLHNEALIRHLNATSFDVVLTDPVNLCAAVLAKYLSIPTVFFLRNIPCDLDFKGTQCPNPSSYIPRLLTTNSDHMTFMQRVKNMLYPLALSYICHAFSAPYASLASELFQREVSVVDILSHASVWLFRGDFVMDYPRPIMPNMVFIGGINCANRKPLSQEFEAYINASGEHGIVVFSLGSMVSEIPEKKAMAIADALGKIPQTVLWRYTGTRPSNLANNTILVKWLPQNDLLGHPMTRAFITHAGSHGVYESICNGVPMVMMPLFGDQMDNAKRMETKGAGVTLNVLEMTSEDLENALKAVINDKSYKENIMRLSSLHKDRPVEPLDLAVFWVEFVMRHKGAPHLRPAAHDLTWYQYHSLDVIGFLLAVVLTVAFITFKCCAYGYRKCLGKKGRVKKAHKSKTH
# Method in brief: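 HEK293 stably expressing human UGT1A3 (G418-selected), 2 x 10^5 cells/well in 1 mL DMEM with 0.5% FBS, exposed immediately to drug for 6, 12 or 24 h; DMSO ≤0.1% final. Cells and medium separated by centrifugation, cell fraction resuspended in PBS; aliquots mixed 1:1 with methanol/acetic acid (100:1), spun, supernatant analysed by LC-MS/MS. Triplicate determinations, mean ± SD.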
# HEK293 [2] = assay: Cytotoxicity against HEK293 cells expressing UGT1A4 assessed as decrease in cell viability at 0.1 mM by MTT assay; type: ADME, cell-based; details: human, hek293, 100 µM; TDE = time-dependent effect
# HEK293 [3] = assay: Cytotoxicity against HEK293 cells expressing UGT1A4 assessed as decrease in cell viability by measuring intracellular ATP content at 0.1 mM by CellTiter-Glo luminescent assay; type: ADME, cell-based; details: human, hek293, 100 µM; TDE = time-dependent effect
# Method in brief: (§1)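 UGT1A3 or UGT1A4 stable HEK293 cells, 2 x 10^4 cells/well in 0.1 mL DMEM with 0.5% FBS, drug for 6, 12 or 24 h. Viability from intracellular ATP via CellTiter-Glo luminescence, expressed as percent of control cells. Mean ± SD of triplicates.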
# HEK293 [4] = assay: Cytotoxicity against mock transfected HEK293 cells assessed as decrease in cell viability at 0.1 mM […]; type: cell-based; details: human, hek293, 100 µM; TDE = time-dependent effect
# HEK293 [5] = assay: Cytotoxicity against mock transfected HEK293 cells assessed as decrease in cell viability by measuring intracellular ATP content at 0.1 mM by CellTiter-Glo luminescent assay; type: cell-based; details: human, hek293, 100 µM; TDE = time-dependent effect
# Method in brief: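 Mock-transfected HEK293 cells seeded at 2 x 10^4 cells/well in DMEM with 0.5% FBS, drug added at once and incubated 6, 12 or 24 h. Viability read either by WST-8 (CCK-8) formazan absorbance at 450 nm or by intracellular ATP luminescence (CellTiter-Glo), as percent of control cells; mean ± SD of triplicates. Final DMSO ≤0.1%.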
# HEK293 [6] = assay: Cytotoxicity against HEK293 cells expressing UGT assessed as decrease in cell viability at 0.1 mM measured up to 72 hrs by MTT assay; type: ADME, cell-based; details: human, hek293, 72 h, 100 µM
# Method in brief: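 Mock and UGT1A3/UGT1A4 stable HEK293 cells given drug for up to 72 h; viability measured by WST-8-based MTT assay.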
# Hepatocyte [7] = assay: Cellular uptake in human hepatocytes at 0.1 mM measured at 6 hrs by LC-MS/MS analysis in presence of acyl glucuronidation inhibitor (-)-borneol; type: ADME, cell-based; details: 100 µM
# Method in brief: (§2)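 Cryopreserved pooled human hepatocytes on collagen-coated wells, 2 × 10^5 cells/well in HCM medium with 0.5% FBS, preincubated 30 min with or without 1 mM (-)-borneol, then drug for 6 h; DMSO ≤0.2% final. Parent drug in cell fraction measured by LC-MS/MS after methanol/acetic acid extraction. Mean ± SD of triplicates.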
# Hepatocyte [8] = assay: Cellular uptake in human hepatocytes at 0.1 mM measured at 6 hrs by LC-MS/MS analysis in absence of acyl glucuronidation inhibitor (-)-borneol; type: ADME, cell-based; details: 100 µM; method in brief: as §2
# HEK293 [9] = assay: Genotoxicity in HEK293 cells expressing UGT1A3 assessed as DNA strand breaks at 0.1 mM after 24 hrs by comet assay; type: toxicity, cell-based; details: human, hek293, 24 h, 100 µM
# Method in brief: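 HEK293 cells stably expressing UGT1A3, seeded 24 h before treatment and exposed 24 h in 0.5% FBS DMEM (vehicle 0.1% DMSO). Alkaline comet assay: low-melting agarose embedding, lysis pH 10 for 1 h at 4°C, 30 min unwinding in NaOH/EDTA, electrophoresis 300 mA for 20 min, ethidium bromide stain. Tail extent moment scored on 150-180 cells over more than 3 experiments, median (IQR).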
# [10] = target: T2, UDP-glucuronosyltransferase 1A4 (Homo sapiens, UniProt P22310); assay: Activity of human UGT1A4 expressed in HEK293 cells assessed as enzyme-mediated diclofenac acyl-beta-D-glucuronide formation at 0.1 mM measured at 24 hrs by LC-MS/MS analysis; type: ADME, cell-based; details: hek293, 24 h, 100 µM
# T2 sequence (P22310 whole entry): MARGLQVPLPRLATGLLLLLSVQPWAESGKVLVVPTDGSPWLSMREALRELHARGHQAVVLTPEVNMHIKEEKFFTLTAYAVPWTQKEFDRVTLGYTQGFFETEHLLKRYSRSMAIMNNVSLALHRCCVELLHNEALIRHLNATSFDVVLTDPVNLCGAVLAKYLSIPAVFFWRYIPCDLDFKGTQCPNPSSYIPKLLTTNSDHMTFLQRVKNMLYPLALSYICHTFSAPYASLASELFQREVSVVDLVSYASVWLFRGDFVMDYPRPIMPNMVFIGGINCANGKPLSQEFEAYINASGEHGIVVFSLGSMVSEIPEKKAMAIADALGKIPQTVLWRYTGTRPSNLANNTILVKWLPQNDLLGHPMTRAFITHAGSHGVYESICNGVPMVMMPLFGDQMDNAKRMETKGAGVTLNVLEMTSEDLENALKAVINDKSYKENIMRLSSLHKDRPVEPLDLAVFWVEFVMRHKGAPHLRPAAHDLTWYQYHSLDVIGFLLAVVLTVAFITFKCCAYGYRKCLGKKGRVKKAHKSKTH
# Method in brief: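 HEK293 stably expressing human UGT1A4, 2 x 10^5 cells/well in DMEM with 0.5% FBS, drug exposure 6–24 h, DMSO ≤0.1% final. Acyl glucuronide in cell fraction and medium measured by LC-MS/MS after methanol/acetic acid (100:1) precipitation and centrifugation. Triplicate determinations.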
# HEK293 [11] = assay: Cytotoxicity against HEK293 cells expressing UGT1A3 assessed as decrease in cell viability at 0.1 mM by MTT assay; type: ADME, cell-based; details: human, hek293, 100 µM; TDE = time-dependent effect
# HEK293 [12] = assay: Cytotoxicity against HEK293 cells expressing UGT1A3 assessed as decrease in cell viability by measuring intracellular ATP content at 0.1 mM by CellTiter-Glo luminescent assay; type: ADME, cell-based; details: human, hek293, 100 µM; TDE = time-dependent effect; method in brief: as §1
# HEK293 [13] = assay: Cytotoxicity against HEK293 cells expressing UGT assessed as LDH leakage at 0.1 mM after 6 to 24 hrs by spectrophotometric analysis relative to total cell LDH level; type: ADME, cell-based; details: human, hek293, 100 µM
# Method in brief: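 Stable UGT-expressing or mock HEK293 lines in DMEM with 0.5% FBS, 2 x 10^4 cells/well, drug for 6, 12 or 24 h. LDH released into medium read at 490 nm (690 nm reference); percentage calculated against maximum release from control cells lysed with 1% Triton X-100.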
# HEK293 [14] = assay: Cytotoxicity against HEK293 cells expressing UGT1A3 assessed as decrease in cell viability at 0.1 mM measured at 24 hrs by MTT assay; type: ADME, cell-based; details: human, hek293, 24 h, 100 µM
smiles,measurement,setting,value
O=C([O-])Cc1ccccc1Nc1c(Cl)cccc1Cl.[Na+] [DICLOFENAC SODIUM],Drug metabolism,[1],metabolite_detected
same,Activity,HEK293 [2],tde
same,Activity,HEK293 [3],tde
same,Activity,HEK293 [4],tde
same,Activity,HEK293 [5],tde
same,Activity,HEK293 [6],Non-toxic
same,Drug uptake,Hepatocyte [7],Active
same,Drug uptake,Hepatocyte [8],Active
same,Activity,HEK293 [9],Non-toxic
same,Drug metabolism,[10],metabolite_not_detected
same,Activity,HEK293 [11],tde
same,Activity,HEK293 [12],tde
same,Activity,HEK293 [13],< 5.4%
same,Activity,HEK293 [14],Non-toxic
